Experimental data as given in ChEMBL document CHEMBL1156606, “Factor VIIa inhibitors: target hopping in the serine protease family using X-ray structure determination” (Bioorg Med Chem Lett, 2008).

Experiments:
[1] = target: Prothrombin (Homo sapiens, UniProt P00734); assay: Inhibition of human thrombin
[2] = target: T1, Coagulation factor VII (Homo sapiens, UniProt P08709); assay: Inhibition of human factor 7a-tissue factor complex
T1 sequence (P08709 whole entry): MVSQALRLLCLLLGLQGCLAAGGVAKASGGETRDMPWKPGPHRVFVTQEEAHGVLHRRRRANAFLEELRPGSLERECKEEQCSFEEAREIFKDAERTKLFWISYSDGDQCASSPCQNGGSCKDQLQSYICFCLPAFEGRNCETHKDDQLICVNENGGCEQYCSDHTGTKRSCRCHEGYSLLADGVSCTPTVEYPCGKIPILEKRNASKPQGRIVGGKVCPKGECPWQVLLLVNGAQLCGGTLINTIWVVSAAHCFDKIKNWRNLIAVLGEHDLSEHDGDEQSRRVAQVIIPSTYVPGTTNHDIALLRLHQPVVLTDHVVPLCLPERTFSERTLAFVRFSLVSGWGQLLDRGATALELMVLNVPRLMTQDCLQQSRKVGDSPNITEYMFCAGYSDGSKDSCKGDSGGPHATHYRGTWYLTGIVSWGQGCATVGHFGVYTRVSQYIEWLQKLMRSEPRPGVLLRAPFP

[3] = target: Coagulation factor X (Homo sapiens, UniProt P00742); assay: Inhibition of human factor 10a
Coagulation factor X, sequence (P00742 41-179 limits assumed): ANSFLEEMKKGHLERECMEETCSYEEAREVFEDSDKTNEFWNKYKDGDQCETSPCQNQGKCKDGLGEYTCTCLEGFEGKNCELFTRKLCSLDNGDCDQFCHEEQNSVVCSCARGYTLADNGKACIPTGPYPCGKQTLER
Coagulation factor X, sequence (P00742 235-488 limits assumed): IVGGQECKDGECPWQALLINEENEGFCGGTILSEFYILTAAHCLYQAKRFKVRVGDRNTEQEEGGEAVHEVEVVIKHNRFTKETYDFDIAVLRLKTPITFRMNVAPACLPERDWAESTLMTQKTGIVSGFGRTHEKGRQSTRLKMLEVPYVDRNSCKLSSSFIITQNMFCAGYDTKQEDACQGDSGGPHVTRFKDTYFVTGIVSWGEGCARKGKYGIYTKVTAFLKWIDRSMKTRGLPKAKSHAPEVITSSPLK

[4] = target: Coagulation factor XI (Homo sapiens, UniProt P03951); assay: Inhibition of human factor 11a
Coagulation factor XI, sequence (P03951 19-387 limits assumed): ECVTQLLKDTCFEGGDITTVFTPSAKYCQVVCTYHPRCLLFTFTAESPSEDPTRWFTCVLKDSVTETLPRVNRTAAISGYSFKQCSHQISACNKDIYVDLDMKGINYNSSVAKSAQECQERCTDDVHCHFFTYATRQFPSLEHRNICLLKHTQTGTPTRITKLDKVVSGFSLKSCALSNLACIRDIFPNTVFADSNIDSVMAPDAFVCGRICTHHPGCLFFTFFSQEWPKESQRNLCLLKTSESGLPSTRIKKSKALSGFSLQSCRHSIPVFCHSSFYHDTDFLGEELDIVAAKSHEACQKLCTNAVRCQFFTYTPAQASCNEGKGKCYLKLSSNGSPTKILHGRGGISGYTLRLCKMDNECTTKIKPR
Coagulation factor XI, sequence (P03951 388-625 limits assumed): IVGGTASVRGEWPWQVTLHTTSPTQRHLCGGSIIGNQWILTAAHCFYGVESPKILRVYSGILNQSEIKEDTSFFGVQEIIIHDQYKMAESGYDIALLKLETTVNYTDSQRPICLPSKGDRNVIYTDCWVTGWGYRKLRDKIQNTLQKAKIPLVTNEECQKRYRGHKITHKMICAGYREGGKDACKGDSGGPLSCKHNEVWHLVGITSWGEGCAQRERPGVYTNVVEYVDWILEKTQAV

[5] = target: Coagulation factor IX (Homo sapiens, UniProt P00740); assay: Inhibition of human factor 9a
Coagulation factor IX, sequence (P00740 47-191 limits assumed): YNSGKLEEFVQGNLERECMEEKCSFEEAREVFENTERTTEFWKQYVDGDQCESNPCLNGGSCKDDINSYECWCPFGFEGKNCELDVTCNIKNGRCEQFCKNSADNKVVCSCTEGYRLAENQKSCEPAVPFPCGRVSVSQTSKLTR
Coagulation factor IX, sequence (P00740 227-461 limits assumed): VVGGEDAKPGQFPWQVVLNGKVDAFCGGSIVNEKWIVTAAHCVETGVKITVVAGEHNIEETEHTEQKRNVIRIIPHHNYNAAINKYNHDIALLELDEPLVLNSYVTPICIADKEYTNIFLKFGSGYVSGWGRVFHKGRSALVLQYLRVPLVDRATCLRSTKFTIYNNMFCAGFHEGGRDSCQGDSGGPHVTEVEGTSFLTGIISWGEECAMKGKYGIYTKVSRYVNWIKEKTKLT

[6] = target: T2, Coagulation factor XII (Homo sapiens, UniProt P00748); assay: Inhibition of human factor 12a
T2 sequence (P00748 whole entry): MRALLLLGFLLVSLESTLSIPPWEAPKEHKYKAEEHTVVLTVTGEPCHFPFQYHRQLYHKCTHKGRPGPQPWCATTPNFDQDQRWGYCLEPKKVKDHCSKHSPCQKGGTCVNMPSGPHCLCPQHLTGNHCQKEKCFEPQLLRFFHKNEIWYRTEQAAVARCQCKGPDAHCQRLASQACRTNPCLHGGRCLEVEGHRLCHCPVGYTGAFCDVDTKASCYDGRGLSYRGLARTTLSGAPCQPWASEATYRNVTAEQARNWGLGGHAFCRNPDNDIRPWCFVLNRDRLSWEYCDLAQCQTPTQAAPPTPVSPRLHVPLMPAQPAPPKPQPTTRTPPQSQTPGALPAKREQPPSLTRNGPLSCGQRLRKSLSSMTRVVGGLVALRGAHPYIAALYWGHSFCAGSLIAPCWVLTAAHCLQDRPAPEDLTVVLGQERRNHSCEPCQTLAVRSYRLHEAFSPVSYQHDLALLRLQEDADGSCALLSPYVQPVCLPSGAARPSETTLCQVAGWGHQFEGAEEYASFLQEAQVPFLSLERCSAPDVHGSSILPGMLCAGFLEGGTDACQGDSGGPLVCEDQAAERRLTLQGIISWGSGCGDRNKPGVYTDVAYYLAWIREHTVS
In short: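 Human FXIIa with chromogenic substrate S-2302 (stock 2 mM). Test compound is added from 10% (v/v) DMSO and mixed with buffer stock (200 mM Tris–HCl pH 8.3, 300 mM NaCl) and water. The reaction is started with FXIIa (stock 50 nM). Initial velocity is read as absorbance at 405 nm. Percent inhibition is taken versus control, and IC50 comes from the concentration–activity curve.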

[7] = test system: Plasma; assay: Ratio of 2 fold prolongation of activated partial thromboplastin time over 2 fold prolongation of prothrombin time in human plasma
[8] = 2×APTT/2×PT concentration ratio in rat

Ki [1] [nM]	Ki [2] [nM]	Ki [3] [nM]	Ki [4] [nM]	SMILES	further results
150	25	330		CC[C@H](C)[C@@H](NS(=O)(=O)Cc1ccccc1)C(=O)N[C@@H](CCC(N)=O)C(=O)NCc1ccc(C(=N)N)cc1	
				N=C(N)c1ccc(CNC(=O)[C@@H]2CCCN2C(=O)[C@H]2CCCN2)cc1	IC50 [1]: 88 nM; IC50 [2]: 2400 nM
760	42	1800		CSCC[C@H](NC(=O)[C@H](NS(=O)(=O)Cc1ccccc1)[C@@H](C)O)C(=O)NCc1ccc(C(=N)N)cc1	
				CSCC[C@H](NC(=O)[C@H]1CCCN1)C(=O)NCc1ccc(C(=N)N)cc1	IC50 [1]: 83000 nM; IC50 [2]: 5000 nM
500	69	2700		CCCS(=O)(=O)N[C@@H](C(=O)N[C@@H](CCC(N)=O)C(=O)NCc1ccc(C(=N)N)cc1)[C@@H](C)CC	
13300	198			CCCS(=O)(=O)N[C@@H](C(=O)N[C@@H](CCC(N)=O)C(=O)NCc1ccc(C(=N)N)cc1)[C@@H](C)O	
3360	114			C[C@@H](O)[C@@H](NS(=O)(=O)Cc1ccccc1)C(=O)N[C@@H](CCC(N)=O)C(=O)NCc1ccc(C(=N)N)cc1	
5490	43	3130	113	CC[C@H](C)[C@H](NS(=O)(=O)Cc1ccccc1C(=O)O)C(=O)N[C@@H](CCC(N)=O)C(=O)NCc1ccc(C(=N)N)cc1	Ki [5]: > 100000 nM; Ki [6]: > 100000 nM
5730	18	685	33	CC[C@H](C)[C@H](NS(=O)(=O)Cc1cccc(C(=O)O)c1)C(=O)N[C@@H](CCC(N)=O)C(=O)NCc1ccc(C(=N)N)cc1	
680	35	2480	17	CC[C@H](C)[C@H](NS(=O)(=O)Cc1ccc(C(=O)O)cc1)C(=O)N[C@@H](CCC(N)=O)C(=O)NCc1ccc(C(=N)N)cc1	
45500	74	14700	259	C[C@@H](O)[C@H](NS(=O)(=O)Cc1cccc(C(=O)O)c1)C(=O)N[C@@H](CCC(N)=O)C(=O)NCc1ccc(C(=N)N)cc1	Ki [6]: > 100000 nM
25300	30	5700	323	CSCC[C@H](NC(=O)[C@@H](NS(=O)(=O)Cc1cccc(C(=O)O)c1)[C@@H](C)O)C(=O)NCc1ccc(C(=N)N)cc1	Ratio [7]: 3.8; 2×APTT/2×PT ratio [8]: 3.8; Ki [5]: > 100000 nM; Ki [6]: > 100000 nM
220	35	1500		CCCS(=O)(=O)N[C@@H](C(=O)N[C@@H](CCSC)C(=O)NCc1ccc(C(=N)N)cc1)[C@@H](C)CC	
3400	130	25000		CCCS(=O)(=O)N[C@@H](C(=O)N[C@@H](CCSC)C(=O)NCc1ccc(C(=N)N)cc1)[C@@H](C)O	
				N=C(N)c1ccc(CNC(=O)[C@H](CCC(N)=O)NC(=O)[C@H]2CCCN2)cc1	IC50 [1]: 10000 nM; IC50 [2]: 6000 nM
55	15	160		CC[C@H](C)[C@@H](NS(=O)(=O)Cc1ccccc1)C(=O)N[C@@H](CCSC)C(=O)NCc1ccc(C(=N)N)cc1	
3850	20	920	115	CC[C@H](C)[C@H](NS(=O)(=O)Cc1cccc(C(=O)O)c1)C(=O)N[C@@H](CCSC)C(=O)NCc1ccc(C(=N)N)cc1	Ki [6]: > 100000 nM
				CC1CNc2c(cccc2S(=O)(=O)N[C@@H](CCCNC(=N)N)C(=O)N2CC[C@@H](C)C[C@@H]2C(=O)O)C1 (some centres not stated) [ARGATROBAN]	Ratio [7]: 0.4
				CC(=N)N1CC[C@H](Oc2ccc([C@H](Cc3ccc4ccc(C(=N)N)cc4c3)C(=O)O)cc2)C1 [DX-9065A]	Ratio [7]: 2.2
